Measurements of several laboratories.
Lines come from different studies, so protocols differ. pIC50: −log10 of the molar value.
Cell line: A549
Read-out: cell growth or viability

SMILES | assay | setting | pIC50
C[C@H](NC(=O)[C@H](Cc1c[nH]cn1)NC(=O)[C@H](Cc1c[nH]c2ccccc12)NC(=O)[C@H](CCCCN)NC(=O)[C@H](Cc1c[nH]c2ccccc12)NC(=O)[C@H](Cc1c[nH]c2ccccc12)NC(=O)[C@H](CCCNC(=N)N)NC(=O)[C@H](Cc1c[nH]c2ccccc12)NC(=O)[C@H](Cc1c[nH]cn1)NC(=O)[C@@H](N)CCCNC(=N)N)C(=O)N[C@@H](CCCNC(=N)N)C(=O)N[C@@H](Cc1c[nH]c2ccccc12)C(=O)N[C@@H](Cc1c[nH]c2ccccc12)C(N)=O | MTT | 24 h | 4.31
[C-]#[O+].[C-]#[O+].[C-]#[O+].[C-]#[O+].[C-]#[O+].[C-]#[O+].[C-]#[O+].[C-]#[O+].[C-]#[O+].[C-]#[O+].[Mn].[Mn] | MTT | 48 h | 4.68
CC(C)[C@@H]1NC(=O)[C@@H](CCCNC(=N)N)NC(=O)[C@H]([C@@H](C)O)NC(=O)[C@@H](CCCNC(=N)N)NC(=O)[C@H](Cc2ccccc2)NC(=O)[C@@H](Cc2ccccc2)NC1=O | ATP luminescence |  | 4.21
CC[C@@]1(O)C(=O)OCc2c1cc1n(c2=O)Cc2cc3ccccc3nc2-1 | SRB | 48 h | 7.22
N.N.[Cl][Pt][Cl] |  |  | 5.92
O=C1c2ccccc2-c2c3c(cc4ccnc1c24)OCO3 | MTT | 75 h | 4.70
CC(C)[C@H](NC(=O)[C@H](Cc1c[nH]cn1)NC(=O)[C@H](Cc1c[nH]c2ccccc12)NC(=O)[C@H](Cc1c[nH]cn1)NC(=O)[C@H](C)NC(=O)[C@H](CCCCN)NC(=O)[C@H](Cc1c[nH]c2ccccc12)NC(=O)[C@H](Cc1c[nH]c2ccccc12)NC(=O)[C@H](CCCNC(=N)N)NC(=O)[C@H](Cc1c[nH]c2ccccc12)NC(=O)[C@H](CCCNC(=N)N)NC(=O)[C@@H](N)CCCNC(=N)N)C(=O)N[C@@H](Cc1c[nH]c2ccccc12)C(N)=O | MTT | 24 h | 3.62
N.N.[Cl][Pt][Cl] | MTT | 48 h | 5.26
CC(C)C[C@H](NC(=O)[C@H](CO)NC(=O)[C@H](CO)NC(=O)CNC(=O)[C@@H]1CCCN1C(=O)[C@H](Cc1ccc(O)cc1)NC(=O)[C@H](CC(C)C)NC(=O)[C@H](CO)NC(=O)[C@H](CS)NC(=O)[C@H](CC(C)C)NC(=O)[C@@H](N)CC(C)C)C(=O)O | MTT | 72 h | < 4.00
CC[C@H](C)[C@H](NC(=O)[C@H](CC(C)C)NC(=O)[C@H](CCCCN)NC(=O)[C@H](CCCCN)NC(=O)[C@H](CC(C)C)NC(=O)[C@H](CCCNC(=N)N)NC(=O)[C@H](CCCCN)NC(=O)[C@@H](N)CC(C)C)C(=O)N[C@@H](CCCCN)C(=O)N[C@@H](CCCCN)C(=O)N[C@@H](CC(C)C)C(=O)N[C@@H](CCCNC(=N)N)C(=O)N[C@@H](CCCCN)C(N)=O | MTT | 24 h | 4.00
COC(=O)c1cc(C(C)=NNc2nc(-c3ccc(S(=O)(=O)F)cc3)cs2)ccc1O | MTT | 96 h | 4.19
N.N.O=C([O-])C1(C(=O)[O-])CCC1.[Pt+2] | MTT | 48 h | 3.71
c1ccc([Se][Au]=[c]2n(C3CCCCC3)ccn2C2CCCCC2)cc1 | crystal violet |  | 6.05
CC(C)C[C@H](NC(=O)[C@@H]1CCCN1C(=O)[C@H](Cc1ccc(O)cc1)NC(=O)[C@H](CCCCN)NC(=O)[C@H](CCCCN)NC(=O)[C@H](CS)NC(=O)[C@H](CC(C)C)NC(=O)[C@H](CCCCN)NC(=O)[C@H](CCCCN)NC(=O)[C@H](Cc1ccccc1)NC(=O)[C@H](CC(C)C)NC(=O)[C@H](CCCCN)NC(=O)[C@@H](N)CCCNC(=N)N)C(N)=O | MTT | 24 h | 3.59
CC1=CC(=O)c2c(O)cccc2C1=O | MTT |  | 4.87
CC(C)C[C@H](NC(=O)[C@H](CCCCN)NC(=O)CN)C(=O)N[C@@H](C)C(=O)N[C@@H](CCCCN)C(=O)N[C@@H](CCCCN)C(=O)N[C@@H](CC(C)C)C(=O)N[C@@H](Cc1ccccc1)C(=O)N[C@@H](CCCCN)C(=O)N[C@@H](CCCCN)C(=O)N[C@@H](CC(C)C)C(=O)N[C@@H](CCCCN)C(=O)N[C@@H](Cc1ccc(O)cc1)C(N)=O | MTT | 24 h | 3.45
CC(C)[C@@H]1NC(=O)[C@@H](CCCNC(=N)N)NC(=O)[C@H]([C@@H](C)O)NC(=O)[C@@H](CCN)NC(=O)[C@H](Cc2ccccc2)NC(=O)[C@@H](Cc2ccccc2)NC1=O | ATP luminescence |  | < 4.00
CC(C)C[C@H](NC(=O)[C@H](CC(C)C)NC(=O)[C@H](CCCCN)NC(=O)[C@H](CCCCN)NC(=O)[C@H](Cc1ccccc1)NC(=O)[C@H](CC(C)C)NC(=O)[C@H](CCCCN)NC(=O)[C@H](CCCCN)NC(=O)[C@H](CC(C)C)NC(=O)[C@H](CC(C)C)NC(=O)[C@H](CCCCN)NC(=O)[C@@H](N)CCCNC(=N)N)C(=O)N[C@@H](CCCCN)C(N)=O | MTT | 24 h | 4.70
N.N.[Cl][Pt][Cl] | MTT | 72 h | 4.29
